Activity calls are given as the source filed them. No cut-off for these calls is given here.
Columns and labels:
[1] = Metabolic stability in mouse liver microsomes assessed as parent compound remaining preincubated for 15 mins followed by NADPH addition and measured after 2 hrs by LC-MS/MS analysis; format: ADME, Microsome; details: time 135 min, read-out: Stability
Outline: (§1)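 Microsomal stability assessed in mouse, human, rat or dog liver microsomes with NADPH cofactor. Half-life and percent parent remaining at 60 and 120 min reported. Mean of at least two independent experiments, each in two technical replicates.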

[2] = Metabolic stability in human liver microsomes assessed as half life preincubated for 15 mins followed by NADPH addition and measured after 1 to 2 hrs by LC-MS/MS analysis; format: ADME, Microsome; details: liver microsomes, time 75-135 min; outline: as §1
[3] = Metabolic stability in mouse liver microsomes assessed as half life preincubated for 15 mins followed by UDPGA addition and measured after 2 hrs by LC-MS/MS analysis; format: ADME, Microsome; details: time 135 min
Outline: (§2)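 Mouse and human liver microsomes incubated with UDPGA cofactor. Half-life and percent parent remaining at 120 min reported. Mean of at least two independent experiments, each in two technical replicates.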

[4] = Metabolic stability in human liver microsomes assessed as parent compound remaining preincubated for 15 mins followed by UDPGA addition and measured after 2 hrs by LC-MS/MS analysis; format: ADME, Microsome; details: time 135 min, read-out: Stability; outline: as §2
[5] = Metabolic stability in rat liver microsomes assessed as half life preincubated for 15 mins followed by NADPH addition and measured after 1 to 2 hrs by LC-MS/MS analysis; format: ADME, Microsome; details: liver microsomes, time 75-135 min; outline: as §1
[6] = Metabolic stability in rat liver microsomes assessed as parent compound remaining preincubated for 15 mins followed by NADPH addition and measured after 1 to 2 hrs by LC-MS/MS analysis; format: ADME, Microsome; details: time 75-135 min; outline: as §1
[7] = test system: BT-474; assay: Induction of apoptosis in human BT-474 cells assessed as increase in caspase activity after 24 hrs; format: functional, cell-based; details: dose 2.5-10 µM
Outline: (§3)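 BT-474 cells treated at a range of concentrations. Apoptosis read out as caspase activity and as cleaved PARP protein by immunoblot.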

[8] = test system: BT-474; assay: Induction of apoptosis in human BT-474 cells assessed as increase in cleaved PARP level after 24 hrs; format: functional, cell-based; details: dose 2.5-10 µM; outline: as §3
[9] = test system: MDA-MB-231; assay: Cytotoxicity against human MDA-MB-231 cells; format: functional
Outline: (§4)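 Human cancer lines (A375, MDA-MB-231, OMM-1, UPMM-2, CAPAN-2, HepG2, HT-29, HCT116) treated up to 30 μM. CC50 derived from concentration–response viability plots. Mean ± SEM, n ≥ 6. Two-tailed unpaired t test used between compounds.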

[10] = Cytotoxicity against human UPMM-2 cells; format: functional; outline: as §4
[11] = test system: Capan-2; assay: Cytotoxicity against human Capan-2 cells; format: functional; outline: as §4
[12] = test system: HT-29; assay: Cytotoxicity against human HT-29 cells; format: functional; outline: as §4
[13] = test system: HCT-116; assay: Cytotoxicity against human HCT-116 cells; format: functional; outline: as §4
[14] = Volume of distribution in CD1 mouse at 10 mg/kg, ip measured upto 24 hrs; format: ADME, organism-based; details: in vivo
Outline: (§5)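 Female CD1 mice given a single 10 mg/kg ip dose. Plasma concentration–time profile analyzed by noncompartmental analysis for half-life and volume of distribution. A two-compartment model was also fitted.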

[15] = Cmax in CD1 mouse at 10 mg/kg, ip measured upto 24 hrs; format: ADME, organism-based; parameters: dose 10 mg/kg, time < 24 hrs, route ip; details: in vivo; outline: as §5
[16] = Tolerability in CD1 mouse assessed as lethargy at 138 micromol/kg, ip; format: toxicity; details: in vivo, dose 138 µmol/kg
Outline: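 Female CD1 mice given daily ip injections at 138 μmol/kg (62 mg/kg). Animals observed for arched backs and lethargy.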

[17] = Tolerability in CD1 mouse assessed as reduction in body weight at 138 micromol/kg, ip measured after 2 days; format: toxicity, organism-based; details: in vivo, 48 h, dose 138 µmol/kg, time 2 day
Outline: (§6)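 Body weight tracked in female CD1 mice under three regimens: 138 μmol/kg (62 mg/kg) ip daily, assessed after 2 days; 138 μmol/kg every other day over 8 days; 69 μmol/kg (31 mg/kg) daily over 8 days.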

[18] = Tolerability in CD1 mouse assessed as reduction in body weight at 69 micromol/kg, ip administered every daily for 8 days; format: toxicity, organism-based; details: in vivo, 192 h, dose 69 µmol/kg, time 8 day; outline: as §6
[19] = Tolerability in CD1 mouse assessed as change in food intake at 69 micromol/kg, ip administered as 3 days on and 2 days off schedule and measured after 15 days; format: toxicity, organism-based; details: in vivo, 360 h, dose 69 µmol/kg, time 15 day
Outline: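 Female CD1 mice given 69 μmol/kg (31 mg/kg) ip, 3 days daily then 2 days off, or saline. Body weight, food intake and water intake monitored daily for 15 days. Weight expressed relative to the day before treatment (100%). Mean ± SEM, n = 3.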

[20] = test system: A-375; assay: Antitumor activity against human A-375 cells xenografted in NMRI-Foxn1nu mouse assessed as effect on autophagy by measuring increase in GFP-LC3-II expression at 30 mg/kg, ip administered for 2 days by immunoblotting analysis; format: functional, organism-based; details: time 2.0 day
Outline: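 Female NMRI-Foxn1nu mice bearing flank subcutaneous xenografts of GFP-LC3 reporter A375 cells, matched for tumor size, given 30 mg/kg ip or saline for 2 days. Euthanized 48 h after first injection. Tumor lysates immunoblotted with anti-LC3B for GFP-LC3-I and GFP-LC3-II. n = 3; unpaired two-tailed t test versus saline.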

[21] = Toxicity in NMRI-Foxn1nu mouse xenografted with human A-375 cells assessed as reduction in body weight at 30 mg/kg, ip administered as 3 days on and 2 days off schedule and measured after 15 days; format: organism-based; details: in vivo, 360 h, time 15 day
Outline: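 A375 xenograft-bearing female NMRI-Foxn1nu mice received 30 mg/kg ip or saline on a 3-days-on/2-days-off schedule. Body weight recorded daily to day 15, expressed relative to weight on the day before treatment (set to 100%). n = 8.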

[22] = Inhibition of REV-ERBbeta (unknown origin) transcription expressed in HEK293 cells incubated for 24 hrs by gaussia luciferase based assay; format: cell-based; details: Homo sapiens, HEK293, 24 h
Outline: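 HEK-293 cells cotransfected with REV-ERBβ and a luciferase reporter driven by two repeats of a REV-ERB response element (RevRE) consensus, then treated across a concentration range. Luciferase activity is expressed as fold of DMSO vehicle, mean ± SEM, n = 6, and EC50 is taken from the concentration-response curve. A parallel reporter carrying a mutated RevRE served as a specificity control.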

[23] = test system: BT-474; assay: Inhibition of REV-ERBbeta in REV-ERBbeta knockout human BT-474 cells assessed as induction of BMAL1 expression at 5 uM after 24 hrs by qRT-PCR analysis; format: cell-based
[24] = test system: A375 (human); assay: Inhibition of autophagy in human A375 cells expressing EGFP-LC3B assessed as increase in LC3-II protein level at 2.5 uM after 24 hrs by immunoblotting analysis
[25] = test system: A375 (human); assay: Inhibition of autophagy in human A375 cells expressing EGFP-LC3B assessed as increase in SQSTM1 protein level at 2.5 uM after 24 hrs by immunoblotting analysis
[26] = test system: A375 (human); assay: Inhibition of autophagy in human A375 cells expressing EGFP-LC3B assessed as accumulation of autophagosome after 24 hrs by Hoechst 33342 staining based fluorescent microscopy analysis; details: dose 1.25-5 µM

remaining at 2 h [1]: 72%
half-life [2]: > 2 h
half-life [3]: > 2 h
remaining at 2 h [4]: 95%
half-life [5]: > 1 h
Stability [6]: 98%
Vd [14]: 106.07 L/kg
Cmax [15]: 280.23 ng/mL
EC50 [22]: 3.61 µM
Structure (SMILES): Fc1ccc(C2(NCc3ccc(F)c(CC4CCNCC4)c3)CCCC2)cc1
Activity [7]: Dose-Dependent Effect
Activity [8]: Dose-Dependent Effect
CC50 [9]: 2.97 µM
CC50 [10]: 1.09 µM
CC50 [11]: 6.86 µM
CC50 [12]: 4.74 µM
CC50 [13]: 4.56 µM
Activity [16]: Non-Toxic
Activity [17]: Toxic
Activity [18]: Toxic
Activity [19]: Non-Toxic
Activity [20]: Active
Activity [21]: Non-Toxic
inhibition [23]: inactive
inhibition [24]: Active
inhibition [25]: Active
inhibition [26]: Dose-Dependent Effect

— ChEMBL document CHEMBL5344432, “Identification of a Dual Autophagy and REV-ERB Inhibitor with in Vivo Anticancer Efficacy” (J Med Chem, 2024)
